For five compounds, IC50 results are on record in BindingDB's records for doi:10.1021/jm9802620 (University of Washington, 1998).

SMILES strings stand for the structures.

A word on the IC50: it is the concentration that gives 50% inhibition. Read a low IC50 as higher potency.

Assay [1] addresses Glyceraldehyde-3-phosphate dehydrogenase (GAPDH). As to the kind of experiment: Inhibitory activity measured for Glyceraldehyde-3-phosphate dehydrogenase (GAPDH) in Leishmania. mexicana. The essentials: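 Recombinant glycosomal GAPDH of L. mexicana, T. cruzi or T. brucei; human enzyme from erythrocytes. NADH formation followed at 340 nm, 21 °C, in 0.1 M triethanolamine-HCl pH 7.6 with DTT, NaN3, MgSO4, EDTA, 10 mM K2HPO4, 0.8 mM glyceraldehyde-3-phosphate, 0.19 mM NAD+, 5% DMSO. Reaction started with enzyme. IC50 from 0–1 min initial rates at ≥5 inhibitor levels versus DMSO control.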

Assay [2] has the same target. As to the kind of experiment: Inhibitory activity was measured for Glyceraldehyde-3-phosphate dehydrogenase (GAPDH) in Leishmania. mexicana.

Consider `Cc1cccc(CNc2ncnc3c2ncn3C2O[C@H](CO)[C@@H](O)[C@H]2O)c1` (stereo not given in full), for which, in assay [1], 0.7 mM corresponded to half-maximal inhibition (IC50). Still for that read-out and setting: the result for `Nc1ccc(CNc2ncnc3c2ncn3C2O[C@H](CO)[C@@H](O)[C@H]2O)cc1` (stereo not given in full) reads 3.1 mM.

In assay [1], `CC(C)=CCNc1ncnc2c1ncn2C1O[C@H](CO)[C@@H](O)[C@H]1O` (stereo not given in full) gave a concentration for half-maximal inhibition (IC50) above 5 mM. In assay [2], `CC(C)CCNc1ncnc2c1ncn2C1O[C@H](CO)[C@@H](O)[C@H]1O` (stereo not given in full) yielded an IC50 of 3.7 mM.

For the compound `OC[C@H]1OC(n2cnc3c(N[C@@H]4CCCc5ccccc54)ncnc32)[C@H](O)[C@@H]1O` (stereo not given in full), the IC50 in assay [1] was 0.36 mM.
